Results on four molecules are retold here after ChEMBL document CHEMBL1126582, “Symmetry-based inhibitors of HIV protease. Structure-activity studies of acylated 2,4-diamino-1,5-diphenyl-3-hydroxypentane and 2,5-diamino-1,6-diphenylhexane-3,4-diol” (J Med Chem, 1993).

Converted amounts (≈) assume the structure as drawn.

The nature of data set [1]: Cmax in plasma after oral dose (10 mg/kg). Format: ADME, organism-based. Further details: dose 10 mg/kg, route oral. The method, boiled down: (§1)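 Rats in groups of eight: four dosed 5 mg/kg intravenously, four 10 mg/kg orally. Dosing solutions were 5 mg/mL in 20% ethanol/5% glucose in water with 2 molar equiv HCl (1 equiv HCl or 2 equiv methanesulfonic acid for some). Terminal t1/2 from the IV arm (n = 4). Cmax was the peak plasma level after oral dosing (n = 4). Bioavailability was AUCoral/2 × AUCiv over 0-6 h.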

A short description of data set [2]: % bioavailability in rat after oral dose (10 mg/kg) 0 - 6 h. Format: ADME, organism-based. The note with it: in vivo. In outline: as §1
Data set [3] is described as follows: Estimated solubility (buffer pH 7.4). In kind it is ADME. Particulars: read-out: S. In outline: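 Solubility was estimated in pH 7.4 phosphate buffer.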
Data set [4] can be described thus: t1/2 in rats after IV dose (5 mg/kg). Format: ADME, organism-based. The note with it: rat, in vivo. In outline:
as §1

Another data set deals with MT4. The data set can be described thus: In vitro for cytotoxicity in MT-4 lymphocytes in the absence of HIV infection. Format: functional. The note with it: Homo sapiens. In outline:
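Uninfected MT-4 lymphocytes were cultured with compound. CC50 is the concentration at which 50% of cells remain viable.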

Data set [5] relates to Human immunodeficiency virus 1. Put plainly: In vitro for inhibition of cytopathic effect of HIV-1 3B in MT-4 lymphocytes. Format: functional, organism-based. The method, boiled down:
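MT-4 lymphocytes were infected with HIV-1 3B at an MOI of either 0.001 or 0.032 tissue culture infective dose per cell. EC50 is the concentration preventing 50% of viral cytopathic effect, from a single triplicate assay. No effect means no activity up to 100 μM or up to the cytotoxic concentration.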

The target in data set [6] is Human immunodeficiency virus type 1 protease (Human immunodeficiency virus 1, UniProt Q72874). The data set can be described thus: Inhibition of purified recombinant HIV-1 protease in a fluorogenic assay. The method, boiled down:
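Purified recombinant HIV-1 protease, with cleavage of the fluorogenic substrate DABCYL-[…]-Pro-Ile-Val-Gln-EDANS as read-out. Value is the inhibitor concentration giving 50% inhibition of protease activity.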

One may read the Cmax as the maximum level reached in the sampled fluid or tissue. A word on the bioavailability: it is dose-corrected exposure relative to a reference, in per cent. High values mean good availability, low ones poor availability. Broadly, the half-life is how long it takes for the measured level to halve. A word on the CC50: it is the concentration that lowers cell viability or growth by half. Low readings indicate greater toxicity to the cells, high ones lower toxicity to the cells. Broadly, the EC50 is the concentration that produces a half-maximal response. Read a low EC50 as higher potency in that assay. What is called IC50 is the midpoint of a concentration-inhibition curve.

`CC(C)[C@H](NC(=O)OCc1ccccn1)C(=O)N[C@@H](Cc1ccccc1)C(O)[C@H](Cc1ccccc1)NC(=O)[C@H](NC(=O)OCc1ccccn1)C(C)C` (stereo partly drawn) gave a Cmax in data set [1] of 1600 nM. In data set [2], the bioavailability amounted to 19%. Moreover, the solubility in data set [3] is 51 µg/mL (≈ 69 µM). Also, the half-life in data set [4] is 114 min. This molecule returned a CC50 in the data set with MT4 of 57 µM. The response in data set [5] was half-maximal at 4.5 µM (EC50). The IC50 in data set [6] turned out to be 4.8 nM.

Turning to `CC(C)[C@H](NC(=O)OCc1cccnc1)C(=O)N[C@@H](Cc1ccccc1)C(O)[C@H](Cc1ccccc1)NC(=O)[C@H](NC(=O)OCc1cccnc1)C(C)C` (stereo partly drawn), the highest level in data set [1] (Cmax) was 220 nM. This molecule yielded a bioavailability in data set [2] of 2.1%. For the same molecule, in data set [3], the solubility is 18 µg/mL (≈ 24.4 µM). In addition, the half-life in data set [4] was 18.6 min. This molecule came in with a CC50 in the data set with MT4 of 62 µM. This molecule also displayed an EC50 in data set [5] of 6.3 µM. Moreover, in data set [6], the IC50 was found to be 6.8 nM.

For the molecule `CC(C)[C@H](NC(=O)N(C)Cc1ccccn1)C(=O)N[C@@H](Cc1ccccc1)C(O)[C@H](Cc1ccccc1)NC(=O)[C@H](NC(=O)N(C)Cc1ccccn1)C(C)C` (stereo partly drawn), the Cmax in data set [1] was found to be 1500 nM. Moreover, in data set [2], the bioavailability was 11%. Also, the solubility in data set [3] is 167 µg/mL (≈ 218 µM). This molecule also showed a half-life in data set [4] of 27 min. Besides, the CC50 with MT4 was more than 100 µM. Further, the EC50 in data set [5] was determined as 25 µM. In data set [6], the IC50 is 43 nM.

In data set [1], `CC(C)[C@H](NC(=O)N(C)Cc1cccnc1)C(=O)N[C@@H](Cc1ccccc1)[C@H](O)[C@H](O)[C@H](Cc1ccccc1)NC(=O)[C@H](NC(=O)N(C)Cc1cccnc1)C(C)C` displayed a Cmax of 520 nM. Besides, the bioavailability in data set [2] turned out to be 17%. For the same molecule, in data set [3], the solubility is 91 µg/mL (≈ 114 µM). The molecule further showed a half-life in data set [4] of 78 min. In the data set on MT4, this molecule gave a CC50 of more than 100 µM. The molecule further yielded an EC50 in data set [5] of 1.4 µM. Besides, the IC50 in data set [6] was less than 1 nM.
